Reference: ChEMBL document CHEMBL1125714, “Novel class of amino acid antagonists at non-N-methyl-D-aspartic acid excitatory amino acid receptors. Synthesis, in vitro and in vivo pharmacology, and neuroprotection” (J Med Chem, 1991)
Several values for one entry are separate records, joined by “and”; a condition that tells them apart may be missing. Equal values may be shown once.

Legend:
[1] = species on record: Rattus norvegicus; test: Neuroprotective effect evaluated for excitatory amino acid receptor antagonism with the concentration at 1 uL in the corpus striatum of 9 rats with glutamic acid decarboxylase as the marker enzyme.; format: functional
In short: (§1)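 […]-anaesthetised rats (4 mL/kg ip), stereotaxic cannula into corpus striatum; 1 µL infused containing kainate (10 nmol), quinolinic acid (300 nmol) or AMPA (100 nmol), with or without co-infused antagonist. After 3-day recovery, striata were homogenised in 50 mM Tris-HCl pH 7.4 with 0.2% Triton X-100 and spun 10000g for 10 min. Choline acetyltransferase or glutamic acid decarboxylase activity was reported as % remaining versus non-lesioned striatum.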

[2] = species on record: Rattus norvegicus; test: Neuroprotective effect evaluated for excitatory amino acid receptor antagonism with the concentration at 1 uL in the corpus striatum of 9 rats with choline acetyltransferase as the marker enzyme.; format: functional; in short: as §1
[3] = Inhibition of the binding of radioligand [3H]AMPA in the presence of the compound. at Non N-methyl-D-aspartate glutamate receptor
In short: (§2)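 Rat brain membrane [3H]AMPA binding run with 100 mM isothiocyanate present, so both high- and low-affinity AMPA sites are detected. Competitors were tested over concentration ranges of 1–1000 μM, and the IC50 was calculated from displacement data.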

[4] = molecular target: Glutamate receptor ionotropic AMPA (Homo sapiens, UniProt P42261+P42262+P42263+P48058); test: Inhibition of the binding of radioligand [3H]AMPA in the presence at low-affinity AMPA receptor sites.; format: protein-complex assay
[5] = species on record: Rattus norvegicus; test: Neuroprotective effect evaluated for excitatory amino acid receptor antagonism with the concentration at 1 uL in the corpus striatum of 3 rats with choline acetyltransferase as the marker enzyme.; format: functional
In short: (§3)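 Rat corpus striatum, stereotaxic infusion under […] anaesthesia (4 mL/kg ip). 1 μL solution held KAIN 10 nmol, quinolinic acid 300 nmol or AMPA 100 nmol, with or without antagonist 150 nmol. After 3 days recovery, striatum was homogenized in Tris-HCl/Triton X-100 and spun at 10000g. Choline acetyltransferase and glutamic acid decarboxylase activities were read as percent of non-lesioned tissue.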

[6] = species on record: Rattus norvegicus; test: Neuroprotective effect evaluated for excitatory amino acid receptor antagonism with the concentration at 1 uL in the corpus striatum of 3 rats with glutamic acid decarboxylase as the marker enzyme.; format: functional; in short: as §3
[7] = species on record: Rattus norvegicus; test: Neuroprotective effect evaluated for excitatory amino acid receptor antagonism with the concentration at 1 uL in the corpus striatum of 5 rats with glutamic acid decarboxylase as the marker enzyme.; format: functional; in short: as §1
[8] = species on record: Rattus norvegicus; test: Neuroprotective effect evaluated for excitatory amino acid receptor antagonism with the concentration at 1 uL in the corpus striatum of 5 rats with choline acetyltransferase as the marker enzyme.; format: functional; in short: as §1
[9] = species on record: Rattus norvegicus; test: Neuroprotective effect evaluated for excitatory amino acid receptor antagonism with the concentration at 1 uL in the corpus striatum of 7 rats with glutamic acid decarboxylase as the marker enzyme.; format: functional; in short: as §1
[10] = species on record: Rattus norvegicus; test: Neuroprotective effect evaluated for excitatory amino acid receptor antagonism with the concentration at 1 uL in the corpus striatum of 7 rats with choline acetyltransferase as the marker enzyme.; format: functional; in short: as §1
[11] = species on record: Rattus norvegicus; test: Neuroprotective effect evaluated for excitatory amino acid receptor antagonism with the concentration at 1 uL in the corpus striatum of 14 rats with glutamic acid decarboxylase as the marker enzyme.; format: functional; in short: as §1
[12] = species on record: Rattus norvegicus; test: Neuroprotective effect evaluated for excitatory amino acid receptor antagonism with the concentration at 1 uL in the corpus striatum of 14 rats with choline acetyltransferase as the marker enzyme.; format: functional; design: concentration or dose not given beside the values; in short: as §1
[13] = Inhibition of the binding of radioligand [3H]AMPA in the presence at Non N-methyl-D-aspartate glutamate receptor; in short: as §2

Cc1onc(O)c1CC(N)C(=O)O.Cc1onc(O)c1Cn1oc(C)c(CC(N)C(=O)O)c1=O (stereo unspecified) showed an Enzyme activity [1] of 39% and an Enzyme activity [2] of 53%.

Cc1onc(O)c1Cn1oc(C)c(CC(N)C(=O)O)c1=O (stereo unspecified) gave an IC50 [3] of 29 µM and an IC50 [4] of 335 µM.

For Cc1onc(OCC(=O)O)c1CC(N)C(=O)O.O=C(O)c1cccnc1C(=O)O (stereo unspecified), the Enzyme activity [5] was 52% and the Enzyme activity [6] was 64%.

Molecule Cc1onc(O)c1Cn1oc(C)c(CC(N)C(=O)O)c1=O.O=C(O)c1cccnc1C(=O)O (stereo unspecified) has an Enzyme activity [7] of 49% and an Enzyme activity [8] of 50%.

With Cc1onc(O)c1CC(N)C(=O)O.O=C(O)C1CN(CCCP(=O)(O)O)CCN1 (stereo unspecified) the Enzyme activity [9] was 50% and the Enzyme activity [10] was 55%.

With Cc1onc(O)c1CC(N)C(=O)O.Cc1onc(OCC(=O)O)c1CC(N)C(=O)O (stereo unspecified) the Enzyme activity [11] was 62% and the Enzyme activity [12] was 68%.

O=C(O)C1CN(CCCP(=O)(O)O)CCN1.O=C(O)c1cccnc1C(=O)O (stereo unspecified) showed an Enzyme activity [7] of 99% and an Enzyme activity [8] of 98%.

Cc1onc(OCC(=O)O)c1CC(N)C(=O)O (stereo unspecified) gave an IC50 [13] of 90 µM and an IC50 [4] of 98 µM.

For Cc1onc(O)c1CC(N)C(=O)O [(R,S)-AMPA], the Enzyme activity [12] was 53% and 40%.

With C=C(C)[C@H]1CN[C@H](C(=O)O)[C@H]1CC(=O)O [KAINIC ACID] the Enzyme activity [9] was 44% and the Enzyme activity [10] was 34%.

For O=C(O)c1cccnc1C(=O)O [QUINOLINIC ACID], the Enzyme activity [11] was 53% and the Enzyme activity [12] was 61%.
